In assay [1] the test system is Pseudomonas aeruginosa. Description: Antibacterial activity against Pseudomonas aeruginosa ATCC 23564 after 24 hrs by broth microdilution method. The assay is classed as functional. In short, it runs like this:
(§1)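 Microwell broth dilution in brain heart infusion broth (nutrient broth adjusted to pH 7.0). Inoculum from 16 h cultures, adjusted to 0.5 McFarland (1.5 × 10⁸ CFU/mL). 10 µL compound (serial dilutions 20 down to 0.625 or 0.312 µM/mL) plus 10 µL culture added to 150 µL broth. Incubated 24 h at 37 °C. MIC95 is the lowest concentration with no turbidity. Ciprofloxacin reference; inoculum and broth controls.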
On the technique in general: In broth dilution the organism is exposed to a series of concentrations in liquid medium.

Assay [2] deals with Escherichia coli. In words: Antibacterial activity against Escherichia coli ATCC 35218 after 24 hrs by broth microdilution method. The assay is classed as functional. In short, it runs like this: as §1
In assay [3] the test system is Salmonella typhi. Description: Antibacterial activity against Salmonella typhi ATCC 15499 after 24 hrs by broth microdilution method. The assay is classed as functional, Salmonella enterica subsp. enterica serovar Typhi. In short, it runs like this: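 Broth microdilution in brain heart infusion broth in microwells. Inoculum was prepared from 16 h cultures adjusted to the 0.5 McFarland standard (1.5 × 10⁸ CFU/mL). Compounds were serially diluted from 20 down to 0.625 µM/mL and added to the broth, followed by the bacterial culture. Plates were incubated 24 h at 37 °C, with optical density read. MIC95 was the lowest concentration giving no turbidity. Inoculum and broth controls were included.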

Assay [4] has as its system Aspergillus flavus. Description: Antifungal activity against Aspergillus flavus after 72 hrs by agar disk diffusion method. The assay is classed as functional. In short, it runs like this:
(§2)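 Sterile filter-paper discs dipped in the acetone dilutions of compound (20–0.315 µM/mL), then dried to remove acetone. Sabouraud dextrose agar plates spread with 1 mL fungal culture. Discs placed aseptically; one drug-free disc served as growth control; fluconazole reference. Plates incubated upright 72 h at 28 °C. Zone of inhibition measured in mm with a scale.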

A short description of assay [5]: Cytotoxicity against human L123 cells after 48 hrs by MTT assay. The assay is classed as cell-based. In short, it runs like this: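 MTT assay. 2×10³ cells per well in MEM + 10% FBS, attached 24 h, then treated at 5, 10, 20, 50 and 100 µM/mL for 48 h; controls received medium with 0.2% DMSO. Duplicate treatments. Cells PBS-washed, given MTT (stock 1 mg/mL) for 4 h at 37 °C. Formazan dissolved in DMSO, read at 590 nm. IC50 is the concentration reducing viability by 50%.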
(Tetrazolium assays rely on reduction of a dye to a coloured formazan, in cell work by metabolically active cells.)

For assay [6], the system named is Aspergillus niger. Description: Antifungal activity against Aspergillus niger after 72 hrs by broth dilution method. The assay is classed as functional. In short, it runs like this:
(§3)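 Compounds and fluconazole reference were dissolved in acetone at 120 µM/mL and serially diluted to 20–0.315 µM/mL. 10 µL compound plus 10 µL fungal culture broth added to 150 µL Sabouraud dextrose medium per well. Optical density recorded, then incubated 72 h at 28 °C. MIC95 taken from absence of turbidity. Acetone-at-same-dilution solvent control.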

Assay [7] concerns Providencia rettgeri. Description: Antibacterial activity against Providencia rettgeri DRDE after 24 hrs by broth microdilution method. The assay is classed as functional. In short, it runs like this:
as §1

For assay [8], the system named is Bacillus cereus. In words: Antibacterial activity against Bacillus cereus MTCC 7350 after 24 hrs by broth microdilution method. The assay is classed as functional. In short, it runs like this:
as §1

Assay [9] concerns Staphylococcus aureus. In words: Antibacterial activity against Staphylococcus aureus ATCC 11632 after 24 hrs by broth microdilution method. The assay is classed as functional. In short, it runs like this:
as §1

For assay [10], the system named is Aspergillus fumigatus. Description: Antifungal activity against Aspergillus fumigatus after 72 hrs by agar disk diffusion method. The assay is classed as functional. In short, it runs like this: as §2
(A growth-free zone around the sample is the usual read-out of agar diffusion tests.)

Assay [11] deals with Aspergillus fumigatus. Description: Antifungal activity against Aspergillus fumigatus after 72 hrs by broth dilution method. The assay is classed as functional. In short, it runs like this: as §3
The test system of assay [12] is Aspergillus flavus. Description: Antifungal activity against Aspergillus flavus after 72 hrs by broth dilution method. The assay is classed as functional. In short, it runs like this:
as §3

Assay [13] has as its system Aspergillus niger. In words: Antifungal activity against Aspergillus niger after 72 hrs by agar disk diffusion method. The assay is classed as functional. In short, it runs like this:
as §2

Where [14] appears, read: Salmonella enterica subsp. enterica serovar Typhi.

Each structure is given as a SMILES string. The source made the active and inactive calls. The rule behind the calls is not given here.

With `COc1cc(/C=C/C(=O)C(=Cc2ccc(N(C)C)cc2)C(=O)/C=C/c2ccc(O)c(OC)c2)ccc1O`, the MIC95 came out at 1.25 uM/ml in [1]; 2.5 uM/ml in assay [3]; 5 uM/ml in assay [6]; 0.625 uM/ml in assay [8]; 5 uM/ml in assay [9]; 1.25 uM/ml in assay [11]. Besides, the MIC95 result in assay [2], in [7] and in [12] was “inactive” each time. Besides, in [4], the “inhibition zone (IZ)” value is “inactive”. In assay [5], this molecule displayed an IC50 above 100 uM/ml. Further, the “inhibition zone (IZ)” value in assay [10] turned out to be 20 mm; in assay [13], 15 mm.

As to `COc1cc(/C=C/c2cc(/C=C/c3ccc(O)c(OC)c3)n(-c3ccc([N+](=O)[O-])cc3[N+](=O)[O-])n2)ccc1O`, the MIC95 entry in assay [1], in assay [2], in assay [7] and in assay [11] was “inactive” each time. The MIC95 in [3] is listed as 2.5 uM/ml; in assay [6], 2.5 uM/ml; in assay [8], 1.25 uM/ml; in assay [9] it was 1.25 uM/ml; in [12], 1.25 uM/ml. Moreover, the “inhibition zone (IZ)” value in assay [4] was found to be 20 mm; in assay [13], 17 mm. In assay [5], this molecule had an IC50 above 100 uM/ml. For the same molecule, the “inhibition zone (IZ)” value in [10] was “inactive”.

On to `COc1cc(/C=C/C(=O)C2=C(/C=C/c3ccc(O)c(OC)c3)N=C3Sc4ccccc4N3C2c2c(Cl)cccc2Cl)ccc1O` (stereo not drawn), for which the MIC95 was 20 uM/ml in assay [1], 20 uM/ml in [2], 10 uM/ml in [7] and 5 uM/ml in assay [8]. In addition, the MIC95 result in [3] (setting [14]), in assay [6], in assay [9], in [11] and in assay [12] was “inactive” throughout. Besides, the “inhibition zone (IZ)” value in [4], in [10] and in assay [13] was “inactive” each time. For the same molecule, the IC50 in [5] is above 100 uM/ml.

Consider `COc1cc(/C=C/c2cc(/C=C/c3ccc(O)c(OC)c3)n(C(N)=O)n2)ccc1O`, for which the MIC95 in assay [1] worked out at 5 uM/ml; in assay [2], 2.5 uM/ml; in assay [6], 5 uM/ml; in assay [7], 2.5 uM/ml; in assay [11] it was 1.25 uM/ml. For the same molecule, the MIC95 entry in [3] (setting [14]), in [8], in assay [9] and in [12] was “inactive” each time. In addition, in assay [4], the “inhibition zone (IZ)” value is “inactive”. The “inhibition zone (IZ)” value is listed as 20 mm in assay [10] and 15 mm in [13].

Consider `COc1cc(/C=C/C(=O)C2=C(/C=C/c3ccc(O)c(OC)c3)N=C3Sc4ccccc4N3C2c2ccc([N+](=O)[O-])cc2)ccc1O` (stereo not drawn), for which the MIC95 in assay [1] came out at 10 uM/ml; in [2] it was 5 uM/ml; in assay [3] it was 20 uM/ml; in assay [6] it was 10 uM/ml; in [7], 10 uM/ml; in assay [8], 2.5 uM/ml. In addition, the MIC95 in [11] was found to be 20 uM/ml. Besides, the “inhibition zone (IZ)” value in assay [4] was “inactive”. Further, the IC50 in assay [5] is above 100 uM/ml. The MIC95 entry in assay [9] and in assay [12] was “inactive” in each case. The figures for the “inhibition zone (IZ)” value in [10] and in [13] were 15 mm and 10 mm, respectively.

With `O=C(O)c1cn(C2CC2)c2cc(N3CCNCC3)c(F)cc2c1=O` [CIPROFLOXACIN], the MIC95 in assay [1] is listed as 1.25 uM/ml; in [2], 1.25 uM/ml; in [3], 2.5 uM/ml; in assay [7], 1.25 uM/ml; in assay [8], 0.625 uM/ml; in assay [9] it was 1.25 uM/ml.

As for `OC(Cn1cncn1)(Cn1cncn1)c1ccc(F)cc1F` [FLUCONAZOLE], the “inhibition zone (IZ)” value turned out to be 25 mm in [4], 22 mm in [10] and 18 mm in assay [13]. The MIC95 in [6] came out at 2.5 uM/ml; in assay [11], 1.25 uM/ml; in assay [12], 1.25 uM/ml.

With `COc1cc(/C=C/C(=O)CC(=O)/C=C/c2ccc(O)c(OC)c2)ccc1O` [CURCUMIN], the MIC95 result in assay [1] and in assay [12] was “inactive” throughout. Moreover, the MIC95 in assay [2] is 20 uM/ml; in assay [3], 20 uM/ml; in assay [6], 20 uM/ml; in assay [7], 20 uM/ml; in [8] it was 10 uM/ml; in assay [9] it was 20 uM/ml. Moreover, in [11], the MIC95 worked out at 20 uM/ml. In addition, the “inhibition zone (IZ)” value in assay [4] is “inactive”. In addition, the “inhibition zone (IZ)” value was 12 mm in assay [10] and 9 mm in assay [13].

Regarding `COc1cc(/C=C/c2cc(/C=C/c3ccc(O)c(OC)c3)n(C(N)=S)n2)ccc1O`, the MIC95 is 2.5 uM/ml in assay [1]; 2.5 uM/ml in assay [3]; 2.5 uM/ml in assay [6]; 1.25 uM/ml in assay [7]; 0.625 uM/ml in assay [8]; 1.25 uM/ml in assay [9]. Moreover, the MIC95 in assay [11] is reported as 2.5 uM/ml; in [12], 1.25 uM/ml. Also, the MIC95 result in assay [2] is “inactive”. For the same molecule, the entries for the “inhibition zone (IZ)” value in [4], in [10] and in assay [13] were 20 mm, 25 mm and 22 mm, respectively.

With `COc1cc(/C=C/C(=O)C(=Cc2ccccc2)C(=O)/C=C/c2ccc(O)c(OC)c2)ccc1O`, the MIC95 result in assay [1], in assay [6] and in [12] was “inactive” throughout. For the same molecule, the MIC95 in assay [2] was 1.25 uM/ml; in assay [3] it was 2.5 uM/ml; in assay [7], 0.625 uM/ml; in assay [8] it was 0.625 uM/ml; in [9], 1.25 uM/ml; in assay [11], 2.5 uM/ml. The “inhibition zone (IZ)” value in assay [4] and in assay [13] was “inactive” each time. In addition, in assay [10], the “inhibition zone (IZ)” value came out at 15 mm.

For `COc1cc(/C=C/C(=O)C2=C(/C=C/c3ccc(O)c(OC)c3)N=C3Sc4ccccc4N3C2c2ccc(C)cc2)ccc1O` (stereo not drawn), the MIC95 entry in assay [1], in assay [3] (setting [14]), in assay [6], in assay [11] and in assay [12] was “inactive” each time. For the same molecule, the MIC95 amounted to 10 uM/ml in assay [2], 20 uM/ml in assay [7], 5 uM/ml in assay [8] and 20 uM/ml in assay [9]. Moreover, the “inhibition zone (IZ)” value in assay [4], in assay [10] and in assay [13] was “inactive” in each case.

Take `COc1cc(/C=C/C(=O)C2=C(/C=C/c3ccc(O)c(OC)c3)N=C3Sc4ccccc4N3C2c2ccc(O)cc2)ccc1O` (stereo not drawn): the MIC95 was determined as 10 uM/ml in assay [1]; 5 uM/ml in [2]; 20 uM/ml in assay [3]; 2.5 uM/ml in [8]; 1.25 uM/ml in assay [9]; 5 uM/ml in [11]. Also, the “inhibition zone (IZ)” value in [4] and in assay [13] was “inactive” throughout. The MIC95 entry in assay [6], in assay [7] and in [12] was “inactive” in each case. Moreover, the “inhibition zone (IZ)” value in assay [10] is on record as 12 mm.

For the molecule `COc1cc(/C=C/C(=O)C2=C(/C=C/c3ccc(O)c(OC)c3)N=C3Sc4ccccc4N3C2c2ccc(O)c(OC)c2)ccc1O` (stereo not drawn), the MIC95 was 5 uM/ml in assay [1]; 10 uM/ml in [2]; 10 uM/ml in [3]; 10 uM/ml in [7]; 2.5 uM/ml in [8]; 12 uM/ml in assay [12]. Moreover, the “inhibition zone (IZ)” value in assay [4] worked out at 11 mm. Besides, the MIC95 entry in assay [6], in assay [9] and in assay [11] was “inactive” each time. In addition, the “inhibition zone (IZ)” value in [10] and in assay [13] was “inactive” each time.

The record behind these values is ChEMBL document CHEMBL2203144, “Synthesis and evaluation of antimicrobial activity of 4H-pyrimido[2,1-b]benzothiazole, pyrazole and benzylidene derivatives of curcumin” (Eur J Med Chem, 2012).
